The source made the active and inactive calls. The rule behind the calls is not given here.
How the values were obtained:
Homo sapiens [1] = species on record: Homo sapiens; assay: Inhibition of sodium potassium ATPase in human OVCAR3 cells assessed as increase in ERK phosphorylation levels at 100 nM after 120 mins by Western blot analysis; assay type: cell-based
Procedure, shortened: (§1)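 Cells exposed to 100 nM for indicated times; RIPA lysates, 25 µg protein on SDS-PAGE/PVDF probed for phospho-ERK and total ERK (1:500 each), HRP secondary, chemiluminescent detection.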

Homo sapiens [2] = species on record: Homo sapiens; assay: Inhibition of sodium potassium ATPase in human OVSAHO cells assessed as upregulation of p21 protein expression at 100 nM by Western blot analysis; assay type: cell-based
Procedure, shortened: (§2)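 Treated cells washed with PBS, lysed in RIPA on ice 15 min, cleared 14,000 g at 4 °C; 25 µg protein by BCA run on SDS-PAGE, PVDF, milk block, primary antibody overnight at 4 °C, HRP anti-rabbit, chemiluminescence; actin loading control; densitometry, n = 3, mean ± SEM.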

[3] = Antiproliferative activity against CD-1 mouse MOE cells harboring PTENshRNA/KRASG12V mutation after 72 hrs; assay type: functional, cell-based; settings: CD-1, MOE
Procedure, shortened: (§3)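 MOE cells from pooled oviducts of 8-week-old female CD1 mice in supplemented α-MEM with EGF, insulin, transferrin, selenite, β-estradiol; scrambled and PTEN shRNA/KRAS G12V clones kept under puromycin (plus hygromycin for the mutant). Log-phase cells seeded 5,000/well, overnight, DMSO-dissolved compound added, 72 h; viable cells read by MTS-type absorbance; IC50 in nM relative to DMSO control.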

Homo sapiens [4] = species on record: Homo sapiens; assay: Inhibition of sodium potassium ATPase in human OVSAHO cells assessed as downregulation of p53 protein expression at 100 nM after 72 hrs by Western blot analysis; assay type: cell-based
Homo sapiens [5] = species on record: Homo sapiens; assay: Inhibition of sodium potassium ATPase in human OVSAHO cells assessed as increase in ERK phosphorylation levels at 100 nM after 120 mins by Western blot analysis; assay type: cell-based; procedure, shortened: as §1
OVCAR-3 [6] = assay: Induction of apoptosis in human OVCAR3 cells assessed as upregulation of cleaved PARP expression at 100 nM by Western blot analysis; assay type: functional, cell-based; procedure, shortened: as §2
Homo sapiens [7] = species on record: Homo sapiens; assay: Inhibition of sodium potassium ATPase in human OVCAR3 cells assessed as downregulation of p53 protein expression at 100 nM after 72 hrs by Western blot analysis; assay type: cell-based; procedure, shortened: as §2
[8] = Antiproliferative activity against CD-1 mouse MOE cells derived from 8 to 25 passages after 72 hrs; assay type: cell-based; settings: CD-1, MOE; procedure, shortened: as §3
[9] = Antiproliferative activity against CD-1 mouse MOE cells harboring scrambled RNA after 72 hrs; assay type: cell-based; settings: CD-1, MOE; procedure, shortened: as §3
Homo sapiens [10] = species on record: Homo sapiens; assay: Inhibition of sodium potassium ATPase in human OVCAR3 cells assessed as upregulation of p21 protein expression at 100 nM by Western blot analysis; assay type: cell-based; procedure, shortened: as §2
OVCAR-3 [11] = assay: Induction of apoptosis in human OVCAR3 cells assessed as upregulation of cleaved caspase 3 expression at 100 nM by Western blot analysis; assay type: functional, cell-based; procedure, shortened: as §2
Homo sapiens [12] = species on record: Homo sapiens; assay: Inhibition of sodium potassium ATPase in human OVCA432 cells assessed as downregulation of p53 protein expression at 100 nM after 72 hrs by Western blot analysis; assay type: cell-based
Procedure, shortened: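 Cells exposed to 100 nM for 72 h; RIPA lysates, 25 µg protein on SDS-PAGE/PVDF, anti-p53 (1:500) overnight at 4 °C, HRP secondary, chemiluminescence, actin control; densitometry.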

OVCAR-3 [13] = assay: Induction of apoptosis in human OVCAR3 cells assessed as decrease in Mcl-1 levels at 100 nM by Western blot analysis; assay type: functional, cell-based; procedure, shortened: as §2
[14] = Antiproliferative activity against CD-1 mouse MOE cells derived from 85 to 120 passages after 72 hrs; assay type: functional, cell-based; settings: CD-1, MOE; procedure, shortened: as §3
Homo sapiens [15] = species on record: Homo sapiens; assay: Inhibition of sodium potassium ATPase in human OVCAR3 cells assessed as reduction in TNFalpha-induced NFkappaB activation at 100 nM after 4 hrs by luciferase reporter gene assay relative to control; assay type: cell-based
Procedure, shortened: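 OVCAR3 plated 25,000/well, overnight, transfected 24 h with 0.05 µg/well NF-κB-element luciferase reporter in serum medium; then 10 ng/mL TNFα plus 100 nM compound for 4 h; luciferase luminescence, fold change versus untreated, ANOVA.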

OVCAR-3 [16] = assay: Induction of apoptosis in human OVCAR3 cells assessed as decrease in Bcl-xL levels at 100 nM by Western blot analysis; assay type: functional, cell-based; procedure, shortened: as §2
OVCAR-3 [17] = assay: Cell cycle arrest in human OVCAR3 cells assessed as accumulation at G2/M phase at 100 nM after 72 hrs by propidium iodide staining-based flow cytometry method; assay type: functional
Procedure, shortened: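 Cells in 6-well plates treated 72 h, trypsinized, fixed in 70% ethanol, PBS-washed, stained in PBS with 1 mg/mL RNase and 50 µg/mL propidium iodide for 30 min in the dark at room temperature; DNA content by flow cytometry, phase distribution compared with vehicle.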

OVSAHO = assay: Induction of apoptosis in human OVSAHO cells assessed as upregulation of cleaved PARP expression at 100 nM after 72 hrs by Western blot analysis; assay type: functional, cell-based; procedure, shortened: as §2
[18] = Antiproliferative activity against human IOSE-80 cells after 72 hrs by CellTiter 96 aqueous one solution assay; assay type: cell-based; settings: IOSE80, 72 h
Procedure, shortened: (§4)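 Log-phase cells harvested by trypsin with two PBS washes, seeded 5,000/well, incubated overnight. Serial dilutions of compound from DMSO stock added, 72 h exposure. Viability read by absorbance. IC50 (nM) calculated relative to DMSO solvent control.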

OVCAR-8 = assay: Antiproliferative activity against human OVCAR8 cells after 72 hrs by CellTiter 96 aqueous one solution assay; assay type: functional, cell-based; settings: OVCAR-8, 72 h
Procedure, shortened: as §4, with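 “control. Cultures at 37 °C, 5% CO2 in their own media (RPMI, MEM, DMEM, or Medium 199/MCDB for IOSE-80).” for “control.”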

MDA-MB-231 = assay: Antiproliferative activity against human MDA-MB-231 cells after 72 hrs by CellTiter 96 aqueous one solution assay; assay type: functional, cell-based; settings: MDA-MB-231, 72 h; procedure, shortened: as §4
OVCAR-5 = assay: Antiproliferative activity against human OVCAR5 cells after 72 hrs by CellTiter 96 aqueous one solution assay; assay type: functional, cell-based; settings: OVCAR-5, 72 h; procedure, shortened: as §4
OVCAR-3 [19] = assay: Antiproliferative activity against human OVCAR3 cells after 72 hrs by CellTiter 96 aqueous one solution assay; assay type: functional, cell-based; settings: OVCAR-3, 72 h
Procedure, shortened: as §4, with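 “control. Cultures at 37 °C, 5% CO2 in their own media (RPMI, MEM, DMEM, or Medium 199/MCDB for IOSE-80).” for “control.”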

MDA-MB-435 = assay: Antiproliferative activity against human MDA-MB-435 cells after 72 hrs by CellTiter 96 aqueous one solution assay; assay type: functional, cell-based; settings: MDA-MB-435, 72 h; procedure, shortened: as §4
KURAMOCHI = assay: Antiproliferative activity against human Kuramochi cells after 72 hrs by CellTiter 96 aqueous one solution assay; assay type: functional, cell-based; procedure, shortened: as §4
OVCAR-4 = assay: Antiproliferative activity against human OVCAR4 cells after 72 hrs by CellTiter 96 aqueous one solution assay; assay type: functional, cell-based; settings: OVCAR-4, 72 h; procedure, shortened: as §4
HT-29 = assay: Antiproliferative activity against human HT-29 cells after 72 hrs by CellTiter 96 aqueous one solution assay; assay type: functional, cell-based; settings: HT-29, 72 h; procedure, shortened: as §4
[20] = Antiproliferative activity against human OVSAHO cells after 72 hrs by CellTiter 96 aqueous one solution assay; assay type: functional, cell-based; procedure, shortened: as §4

Structure (SMILES)	inhibition (Homo sapiens [1])	inhibition (Homo sapiens [2])	IC50 [3] [nM]	inhibition (Homo sapiens [4])	inhibition (Homo sapiens [5])	Activity (OVCAR-3 [6])	inhibition (Homo sapiens [7])	IC50 [8] [nM]	IC50 [9] [nM]	inhibition (Homo sapiens [10])	Activity (OVCAR-3 [11])	inhibition (Homo sapiens [12])	Activity (OVCAR-3 [13])	IC50 [14] [nM]	inhibition (Homo sapiens [15]) [%]	Activity (OVCAR-3 [16])	Activity (OVCAR-3 [17])	Activity (OVSAHO)	also measured
CO[C@H]1[C@H](O[C@H]2CC[C@]3(C=O)[C@H]4CC[C@]5(C)[C@@H](C6=CC(=O)OC6)CC[C@]5(O)[C@@H]4CC[C@]3(O)C2)O[C@H](C)[C@H](O)[C@@H]1OC [STREBLOSIDE]	Active	Active	> 50000	Active	Active	Active	Active	> 50000	> 50000	Active	Active	Active	Active	> 50000	29	Active	Active	Active	
C[C@H]1O[C@@H](O[C@H]2[C@@H](O)C[C@H](O[C@H]3[C@@H](O)C[C@H](O[C@H]4CC[C@@]5(C)[C@H](CC[C@@H]6[C@@H]5CC[C@]5(C)[C@@H](C7=CC(=O)OC7)CC[C@]65O)C4)O[C@@H]3C)O[C@@H]2C)C[C@H](O)[C@@H]1O [DIGITOXIN]	Active	Active	> 50000	Active	Active	Active	Active	> 50000	> 50000	Active	Active	Active	Active	> 50000	50	Active	Active	Active	IC50 [18]: 48.4 nM; IC50 (OVCAR-8): 71.5 nM; IC50 (MDA-MB-231): 482 nM; IC50 (OVCAR-5): 321 nM; IC50 (OVCAR-3 [19]): 117 nM; IC50 (MDA-MB-435): 43.3 nM; IC50 (KURAMOCHI): 5910 nM; IC50 (OVCAR-4): 426 nM; IC50 (HT-29): 67.6 nM; IC50 [20]: 250 nM

— ChEMBL document CHEMBL4052609, “(+)-Strebloside-Induced Cytotoxicity in Ovarian Cancer Cells Is Mediated through Cardiac Glycoside Signaling Networks” (J Nat Prod, 2017)
